In ChEMBL document CHEMBL3351833, “Synthesis and Biological Evaluation of Pyrazolo[1,5-a]pyrimidine Compounds as Potent and Selective Pim-1 Inhibitors” (ACS Med Chem Lett, 2015) one finds inhibition, IC50 and EC50 data, which are given here for 1 molecule.

Test [1] concerns the target Macrophage colony-stimulating factor 1 receptor (Homo sapiens) (UniProt P07333). Nature of the test: Inhibition of FMS (unknown origin) at 1 uM.
Test [2] concerns the target T1, Receptor-type tyrosine-protein kinase FLT3 (Homo sapiens, UniProt P36888).
T1 sequence (P36888 whole entry): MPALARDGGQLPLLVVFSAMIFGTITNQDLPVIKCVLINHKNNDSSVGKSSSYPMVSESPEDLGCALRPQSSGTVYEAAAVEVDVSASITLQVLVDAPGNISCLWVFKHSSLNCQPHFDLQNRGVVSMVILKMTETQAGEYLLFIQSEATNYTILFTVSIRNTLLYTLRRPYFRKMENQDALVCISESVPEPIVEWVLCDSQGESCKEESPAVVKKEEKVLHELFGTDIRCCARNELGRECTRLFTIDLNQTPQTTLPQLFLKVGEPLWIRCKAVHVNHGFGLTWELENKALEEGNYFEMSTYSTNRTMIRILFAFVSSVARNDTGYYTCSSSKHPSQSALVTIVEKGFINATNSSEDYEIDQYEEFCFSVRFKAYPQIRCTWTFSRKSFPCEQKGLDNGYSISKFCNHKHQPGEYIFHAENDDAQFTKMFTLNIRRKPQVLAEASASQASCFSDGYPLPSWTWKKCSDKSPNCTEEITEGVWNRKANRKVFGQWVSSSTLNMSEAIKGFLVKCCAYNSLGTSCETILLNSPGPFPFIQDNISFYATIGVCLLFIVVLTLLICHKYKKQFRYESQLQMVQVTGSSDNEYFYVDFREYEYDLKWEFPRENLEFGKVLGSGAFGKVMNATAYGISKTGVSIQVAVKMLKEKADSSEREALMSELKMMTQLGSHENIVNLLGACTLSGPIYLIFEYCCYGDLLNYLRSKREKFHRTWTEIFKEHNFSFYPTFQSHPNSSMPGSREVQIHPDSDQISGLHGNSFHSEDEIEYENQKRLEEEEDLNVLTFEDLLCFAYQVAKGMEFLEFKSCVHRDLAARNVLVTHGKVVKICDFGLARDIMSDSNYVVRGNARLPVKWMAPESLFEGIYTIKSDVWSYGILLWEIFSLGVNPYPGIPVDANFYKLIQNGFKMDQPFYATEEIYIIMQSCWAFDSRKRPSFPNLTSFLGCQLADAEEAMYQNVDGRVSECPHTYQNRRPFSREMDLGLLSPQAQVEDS
Kind of test: Inhibition of human Flt3 (unknown origin).

The target in test [3] is High affinity nerve growth factor receptor (Homo sapiens) (UniProt P04629). Nature of the test: Inhibition of TRKA (unknown origin) at 1 uM.
In test [4] the target is Voltage-gated inwardly rectifying potassium channel KCNH2 (Homo sapiens, UniProt Q12809). Kind of test: Inhibition of human ERG expressed in CHO cells by automated patch clamp method. The format is cell-based.
For test [5], the target named is T2, Homeodomain-interacting protein kinase 4 (Homo sapiens) (UniProt Q8NE63).
T2 sequence (whole entry): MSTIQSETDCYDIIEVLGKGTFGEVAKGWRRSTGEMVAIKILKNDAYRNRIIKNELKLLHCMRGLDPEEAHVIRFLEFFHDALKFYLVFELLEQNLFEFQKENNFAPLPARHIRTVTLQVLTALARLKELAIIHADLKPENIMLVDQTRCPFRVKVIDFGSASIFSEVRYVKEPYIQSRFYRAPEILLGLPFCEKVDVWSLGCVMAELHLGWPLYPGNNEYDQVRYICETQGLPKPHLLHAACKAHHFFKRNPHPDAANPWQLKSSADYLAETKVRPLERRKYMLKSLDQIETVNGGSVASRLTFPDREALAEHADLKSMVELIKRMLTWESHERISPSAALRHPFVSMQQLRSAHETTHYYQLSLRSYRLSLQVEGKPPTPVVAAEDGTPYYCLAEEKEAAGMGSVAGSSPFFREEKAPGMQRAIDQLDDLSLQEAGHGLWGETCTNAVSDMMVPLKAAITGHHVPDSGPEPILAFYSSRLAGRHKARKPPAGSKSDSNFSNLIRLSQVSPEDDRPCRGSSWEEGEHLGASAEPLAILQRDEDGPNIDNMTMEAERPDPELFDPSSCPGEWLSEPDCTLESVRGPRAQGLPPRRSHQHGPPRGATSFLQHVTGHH
Nature of the test: Inhibition of HIPK4 (unknown origin) at 1 uM.

The target of test [6] is Tyrosine-protein kinase JAK2 (Homo sapiens) (UniProt O60674). Nature of the test: Inhibition of JAK2 (unknown origin) at 1 uM.
Test [7] deals with Proto-oncogene tyrosine-protein kinase Src (Homo sapiens) (UniProt P12931). Kind of test: Inhibition of c-Src (unknown origin) at 1 uM.
For test [8], the target named is Tyrosine-protein kinase Lck (Homo sapiens) (UniProt P06239). Nature of the test: Inhibition of LCK (unknown origin) at 1 uM.
The nature of test [9]: Growth inhibition of human UM-UC-3 cells after 24 hrs by Clonogenic cell survival assay. In kind it is functional, cell-based. Particulars: UMUC3, 24 h. In a few lines:
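Two-dimensional colony formation (clonogenic survival) of human UM-UC-3 bladder carcinoma and HSC-3 oral squamous carcinoma cells, assessing the cytostatic effect on colony growth.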

Chain of Proto-oncogene tyrosine-protein kinase Src (Homo sapiens) (P12931 2-536 limits assumed): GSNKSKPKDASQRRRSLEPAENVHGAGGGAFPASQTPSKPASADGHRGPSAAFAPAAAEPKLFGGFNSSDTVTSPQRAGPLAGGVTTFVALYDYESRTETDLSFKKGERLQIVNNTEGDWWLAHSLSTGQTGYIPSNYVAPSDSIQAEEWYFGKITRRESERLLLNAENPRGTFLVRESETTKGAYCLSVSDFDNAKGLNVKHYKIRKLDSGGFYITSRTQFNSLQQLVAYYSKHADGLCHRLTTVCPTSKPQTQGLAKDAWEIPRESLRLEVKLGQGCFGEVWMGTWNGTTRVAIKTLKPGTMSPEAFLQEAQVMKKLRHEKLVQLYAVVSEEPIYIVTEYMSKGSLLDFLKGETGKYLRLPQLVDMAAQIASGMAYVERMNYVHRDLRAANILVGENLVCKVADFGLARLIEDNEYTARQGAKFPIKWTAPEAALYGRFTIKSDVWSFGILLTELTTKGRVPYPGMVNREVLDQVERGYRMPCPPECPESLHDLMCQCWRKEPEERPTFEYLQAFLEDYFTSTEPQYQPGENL
Chain of High affinity nerve growth factor receptor (Homo sapiens) (P04629 33-796 limits assumed): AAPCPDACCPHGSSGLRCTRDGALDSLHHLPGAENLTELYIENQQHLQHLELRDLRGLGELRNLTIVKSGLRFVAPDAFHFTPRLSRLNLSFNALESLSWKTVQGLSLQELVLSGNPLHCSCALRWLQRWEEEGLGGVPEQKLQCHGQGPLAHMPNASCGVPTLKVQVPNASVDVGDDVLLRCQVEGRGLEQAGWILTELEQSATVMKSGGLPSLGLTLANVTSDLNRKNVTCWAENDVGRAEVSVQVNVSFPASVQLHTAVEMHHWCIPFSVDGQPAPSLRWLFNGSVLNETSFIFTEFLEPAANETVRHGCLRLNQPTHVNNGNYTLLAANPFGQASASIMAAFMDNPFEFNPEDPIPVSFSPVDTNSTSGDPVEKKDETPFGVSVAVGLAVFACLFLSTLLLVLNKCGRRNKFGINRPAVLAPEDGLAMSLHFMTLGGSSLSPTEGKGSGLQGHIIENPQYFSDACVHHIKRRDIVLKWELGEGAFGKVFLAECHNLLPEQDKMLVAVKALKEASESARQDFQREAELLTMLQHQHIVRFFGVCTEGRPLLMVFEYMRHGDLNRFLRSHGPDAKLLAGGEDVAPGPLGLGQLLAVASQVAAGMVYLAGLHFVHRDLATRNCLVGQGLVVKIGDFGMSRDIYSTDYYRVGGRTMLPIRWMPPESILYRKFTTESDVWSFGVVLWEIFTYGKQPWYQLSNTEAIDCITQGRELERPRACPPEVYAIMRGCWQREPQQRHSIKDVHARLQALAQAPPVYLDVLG
Chain of Tyrosine-protein kinase Lck (Homo sapiens) (P06239 2-509 limits assumed): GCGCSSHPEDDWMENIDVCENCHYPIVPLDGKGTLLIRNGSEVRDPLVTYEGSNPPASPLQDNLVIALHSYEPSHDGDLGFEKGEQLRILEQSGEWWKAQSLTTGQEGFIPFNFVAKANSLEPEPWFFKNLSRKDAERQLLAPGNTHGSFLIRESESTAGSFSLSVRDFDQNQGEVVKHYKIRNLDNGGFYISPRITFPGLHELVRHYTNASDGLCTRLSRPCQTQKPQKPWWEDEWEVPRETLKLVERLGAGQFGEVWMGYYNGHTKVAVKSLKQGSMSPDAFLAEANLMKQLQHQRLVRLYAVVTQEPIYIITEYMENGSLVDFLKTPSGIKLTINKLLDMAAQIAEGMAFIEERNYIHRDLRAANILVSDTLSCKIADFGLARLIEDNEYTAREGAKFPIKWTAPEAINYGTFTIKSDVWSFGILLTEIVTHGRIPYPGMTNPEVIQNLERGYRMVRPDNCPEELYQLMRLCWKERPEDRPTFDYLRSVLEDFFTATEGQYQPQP
Chain of Macrophage colony-stimulating factor 1 receptor (Homo sapiens) (P07333 whole entry): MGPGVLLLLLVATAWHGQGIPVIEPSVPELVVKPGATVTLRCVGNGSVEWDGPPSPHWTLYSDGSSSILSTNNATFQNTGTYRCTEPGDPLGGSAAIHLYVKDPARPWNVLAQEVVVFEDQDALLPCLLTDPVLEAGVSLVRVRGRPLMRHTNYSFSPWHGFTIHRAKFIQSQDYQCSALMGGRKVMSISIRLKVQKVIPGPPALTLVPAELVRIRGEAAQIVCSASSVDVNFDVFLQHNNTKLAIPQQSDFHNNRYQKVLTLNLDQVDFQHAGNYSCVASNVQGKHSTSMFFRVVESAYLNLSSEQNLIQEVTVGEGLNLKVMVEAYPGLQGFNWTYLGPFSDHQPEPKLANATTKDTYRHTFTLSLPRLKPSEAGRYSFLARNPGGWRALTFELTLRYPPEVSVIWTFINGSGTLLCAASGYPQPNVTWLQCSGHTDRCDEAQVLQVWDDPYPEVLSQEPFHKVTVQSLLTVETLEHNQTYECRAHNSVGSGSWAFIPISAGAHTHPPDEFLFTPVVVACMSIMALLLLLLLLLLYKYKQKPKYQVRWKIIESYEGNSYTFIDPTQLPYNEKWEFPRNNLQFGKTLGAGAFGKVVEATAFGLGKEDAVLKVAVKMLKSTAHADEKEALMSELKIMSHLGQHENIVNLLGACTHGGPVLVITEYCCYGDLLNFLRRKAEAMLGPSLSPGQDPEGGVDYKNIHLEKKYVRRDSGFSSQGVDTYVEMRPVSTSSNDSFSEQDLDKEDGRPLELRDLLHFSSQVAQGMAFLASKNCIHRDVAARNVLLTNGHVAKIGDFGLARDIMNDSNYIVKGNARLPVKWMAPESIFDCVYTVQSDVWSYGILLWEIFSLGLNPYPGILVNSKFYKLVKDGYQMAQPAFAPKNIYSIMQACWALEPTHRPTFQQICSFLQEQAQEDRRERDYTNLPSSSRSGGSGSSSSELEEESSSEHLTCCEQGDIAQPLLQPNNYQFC
Chain of Voltage-gated inwardly rectifying potassium channel KCNH2 (Q12809 whole entry): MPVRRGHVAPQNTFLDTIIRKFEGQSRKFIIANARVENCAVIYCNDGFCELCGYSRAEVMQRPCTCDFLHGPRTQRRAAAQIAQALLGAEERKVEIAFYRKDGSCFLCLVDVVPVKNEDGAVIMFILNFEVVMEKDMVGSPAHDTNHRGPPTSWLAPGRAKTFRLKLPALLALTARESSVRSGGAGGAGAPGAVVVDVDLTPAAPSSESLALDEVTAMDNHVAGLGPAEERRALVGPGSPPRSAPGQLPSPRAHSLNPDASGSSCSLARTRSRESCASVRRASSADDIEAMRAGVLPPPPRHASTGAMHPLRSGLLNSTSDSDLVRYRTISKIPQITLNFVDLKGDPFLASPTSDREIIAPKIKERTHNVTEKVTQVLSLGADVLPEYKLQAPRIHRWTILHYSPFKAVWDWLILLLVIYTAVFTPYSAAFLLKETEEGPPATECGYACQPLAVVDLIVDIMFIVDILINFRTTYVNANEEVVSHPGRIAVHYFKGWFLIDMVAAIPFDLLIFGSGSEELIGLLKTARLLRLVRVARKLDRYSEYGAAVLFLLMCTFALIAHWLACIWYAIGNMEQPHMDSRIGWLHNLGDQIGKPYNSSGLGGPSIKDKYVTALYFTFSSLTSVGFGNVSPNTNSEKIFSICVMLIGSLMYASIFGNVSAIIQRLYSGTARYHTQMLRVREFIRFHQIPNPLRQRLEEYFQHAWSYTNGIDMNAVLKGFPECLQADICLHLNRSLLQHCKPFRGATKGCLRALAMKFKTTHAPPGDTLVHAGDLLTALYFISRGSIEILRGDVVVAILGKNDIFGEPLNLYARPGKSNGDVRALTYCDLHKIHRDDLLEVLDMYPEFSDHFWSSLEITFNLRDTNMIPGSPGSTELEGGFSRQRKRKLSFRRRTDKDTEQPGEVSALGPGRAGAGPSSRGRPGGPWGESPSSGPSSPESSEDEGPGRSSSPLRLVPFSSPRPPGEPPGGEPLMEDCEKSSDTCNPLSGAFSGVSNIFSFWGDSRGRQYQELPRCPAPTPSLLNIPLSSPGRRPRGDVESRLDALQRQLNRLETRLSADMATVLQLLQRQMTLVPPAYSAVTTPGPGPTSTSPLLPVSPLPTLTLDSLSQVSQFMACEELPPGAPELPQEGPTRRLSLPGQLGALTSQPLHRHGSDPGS
Chain of Tyrosine-protein kinase JAK2 (Homo sapiens) (O60674 whole entry): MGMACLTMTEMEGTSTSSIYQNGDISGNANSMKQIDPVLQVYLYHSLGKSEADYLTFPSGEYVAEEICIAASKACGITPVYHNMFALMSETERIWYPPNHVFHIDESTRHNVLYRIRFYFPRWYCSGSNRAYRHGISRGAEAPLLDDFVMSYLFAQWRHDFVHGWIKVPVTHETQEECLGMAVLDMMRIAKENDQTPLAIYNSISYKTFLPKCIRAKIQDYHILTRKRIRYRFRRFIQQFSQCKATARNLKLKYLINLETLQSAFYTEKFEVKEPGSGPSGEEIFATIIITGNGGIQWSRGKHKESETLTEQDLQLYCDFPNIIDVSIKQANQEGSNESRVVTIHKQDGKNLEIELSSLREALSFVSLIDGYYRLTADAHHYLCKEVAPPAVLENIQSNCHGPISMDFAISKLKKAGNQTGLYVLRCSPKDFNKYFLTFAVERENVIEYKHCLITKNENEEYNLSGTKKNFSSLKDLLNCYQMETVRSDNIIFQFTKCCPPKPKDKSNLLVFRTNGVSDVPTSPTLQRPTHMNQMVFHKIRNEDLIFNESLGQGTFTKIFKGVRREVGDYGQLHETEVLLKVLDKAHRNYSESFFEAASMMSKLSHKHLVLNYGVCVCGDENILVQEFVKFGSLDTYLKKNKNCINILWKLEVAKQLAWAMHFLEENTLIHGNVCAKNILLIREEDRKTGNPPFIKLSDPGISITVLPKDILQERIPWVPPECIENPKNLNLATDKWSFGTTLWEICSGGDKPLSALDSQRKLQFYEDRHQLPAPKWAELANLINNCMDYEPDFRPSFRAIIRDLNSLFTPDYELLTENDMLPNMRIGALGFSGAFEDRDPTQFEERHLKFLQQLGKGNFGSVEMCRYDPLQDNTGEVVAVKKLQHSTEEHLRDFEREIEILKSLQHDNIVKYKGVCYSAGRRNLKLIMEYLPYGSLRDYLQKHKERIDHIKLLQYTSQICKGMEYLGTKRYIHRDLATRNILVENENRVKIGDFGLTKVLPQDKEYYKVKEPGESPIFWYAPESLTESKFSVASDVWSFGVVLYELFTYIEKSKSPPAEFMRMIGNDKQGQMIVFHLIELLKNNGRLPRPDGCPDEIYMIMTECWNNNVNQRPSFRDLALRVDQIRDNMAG

As usually defined, the inhibition is how much of the control response was suppressed. As a reminder, the IC50 is the concentration that inhibits the measured activity by half. Usually EC50 stands for the concentration that produces a half-maximal response. Consider `CC(C)(O)[C@H]1CC[C@H](Nc2ccn3ncc(-c4cccc(Cl)c4)c3n2)CC1`, for which the inhibition was more than 50% in test [1]; more than 80% in test [3]; more than 80% in test [5]; more than 50% in test [6]; more than 50% in [7]; more than 80% in [8]. For the same molecule, the IC50 is 125 nM in test [2] and more than 30000 nM in [4]. The same molecule yielded an EC50 in test [9] of 914 nM.
